Screening results as filed in PubChem.
Compounds with a hit are over-represented: about 3.6% of the library has one in this group of screens.
RAM network inh: yeast RAM network inhibition; inhibition, % at 50 µM; S. cerevisiae dse1pr::URA3 reporter, 5-FOA growth OD615, 2 d; analog-sensitive cbk1-as2 kinase mutant strain; AID 868; hit rate 1.8% among 190,000;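 active means inhibition above a set limit, 3 SD over mean compound inhibition, cut at about 8.4% in these data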;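 further: 0% = DMSO-only wells with no growth and 100% = 10 µM 1-NA-PP1 full growth; inhibition rescues growth on 5-FOA so higher OD means more RAM inhibition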
Yeast lifespan up: extends the lifespan of yeast. S. cerevisiae growth with nicotinamide, OD615; deaD strain in restrictive glucose medium. inhibition of the nicotinamide effect, % at 10 µM. hit rate 0.68% among 130,000. AID 775;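 active means inhibition above a set limit, placed 3 SD over the median of all compounds, cut at about 26% in these data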;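 further: 0% = nicotinamide-treated wells and 100% = cells grown without nicotinamide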
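Measured by: optical density (absorbance) at 615 nm; System: modified budding yeast, DeaD strain; Medium: restrictive CSMM-D dextrose medium; Timing: 4 h preincubation then 48 h treatment at 30 °C.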
Measles CPE: protection of cells from measles virus. protection (pct of control), % at 4 µM. Measles virus-infected cells, CPE protection, absorbance. AID 841. hit rate 1.5% among 140,000; in the data active means protection mostly above about 24%, no sharp cut-off; inactive means mostly below about 26%
BB579 growth dn: chemicals that inhibit yeast BB579 growth in restrictive medium (lifespan-shortening candidates) | S. cerevisiae BB579 growth, OD615, 48 h | inhibition, % at 10 µM | hit rate 0.51% among 140,000;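 active means inhibition above a set limit, 3 SD over the mean compound inhibition, cut at about 44% in these data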
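Detection: OD615 turbidity measurement; Material: Saccharomyces cerevisiae DeaD strain BB579, replicative lifespan model yeast; Timing: 48 h exposure, 30 °C; Doses: single 10 µM dose; Medium: CSMM-D restrictive synthetic medium containing dextrose (glucose); Controls: amphotericin B at 10 µg/mL as positive control.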
* marks the source's active call; other numbers are inactive results; · = no result given.

SMILES	RAM network inh	Yeast lifespan up	Measles CPE	BB579 growth dn
Cc1cccc(OCC(=O)NNC(=O)c2cc3ccccc3oc2=O)c1	1.8	-19.8	43.4*	-18.7
CN(Cc1cn(C)nc1-c1ccccc1F)CC1CCCCO1 (configuration not stated)	-0.2	·	·	·
O=C(CSc1nc2ccccc2o1)Nc1ccc(Cl)cc1	3.1	-10.1	26.4*	-15.6
COc1ccc(CCNC(=O)C(=O)NCc2cccs2)cc1OC	1.0	·	·	·
CN(c1ccccc1)c1nc2ccsc2c(=O)s1	2.3	87.7*	11.4	-31.4
O=C(c1ccc(Cl)nc1)N1CCN(S(=O)(=O)c2ccc(Cl)cc2)CC1	2.5	·	·	·
CCc1ccccc1NC(=S)N(CCCN1CCOCC1)Cc1cccs1	1.4	1.6	18.4	-18.2
COC(=O)n1c(=O)oc2cc(S(=O)(=O)N3CCOCC3)ccc21	1.8	-1.3	4.4	-17.1
O=c1c2ccccc2c(/C=N/c2n[nH]c(CCCO)n2)c(O)n1-c1ccccc1Cl	8.5*	·	·	·
CCCOc1ccc(C(=O)CCNc2cccc(Cl)c2)cc1	9.8*	·	·	·
C/C(O)=C(/C=NCC(=O)O)C(=O)Nc1nccs1	2.0	·	·	·
COC(=O)[C@@H]1C2CCC(C(=O)Nc3ccccc3)(CC2)[C@@H]1C(=O)OC	3.5	-11.8	47.8*	-21.4
O=C1NC(c2ccc(Cl)c([N+](=O)[O-])c2)Nc2ccccc21 (configuration not stated)	1.8	·	·	·
O=C(NCc1ccccc1)c1cccc(COc2cccc(Cl)c2)c1	9.2*	-10.8	5.9	-34.3
O=C(NC(=S)Nc1ccc(S(=O)(=O)N2CCCCC2)cc1)c1cccs1	6.7	-1.4	13.3	-36.6
COc1ccc(/C=C(/C(=O)NCc2ccccc2)c2ccccc2)cc1	11.3*	-2.9	10.8	-6.2
O=C(Nc1ccc(-c2nc3ccccc3[nH]2)cc1)c1ccco1	9.5*	-12.6	4.0	-39.8
CC(OC(=O)Cc1ccc(Cl)cc1)C(=O)NCCC1=CCCCC1 (configuration not stated)	9.0*	4.6	19.8	-0.9
O=c1cc(-c2ccc(Cl)cc2)[nH][nH]1	1.7	-8.9	40.5*	-5.8
CCOC(=O)c1nnsc1Nc1ccc(C)c(C)c1	1.6	·	·	·
CC(C)Nc1nc(-c2ccccc2)nc(-n2ccnc2)n1	2.2	-9.2	6.8	-23.4
Cc1ccc(C(=O)c2c(NC(=O)c3ccccc3C)sc(C)c2C)cc1	10.4*	-25.0	4.7	-46.6
O=C(CSc1nc2ccccc2c(=O)n1Cc1ccco1)c1ccc(F)cc1	4.5	-5.7	·	-60.0
CCCCCCCC(=O)OCC(O)CO (configuration not stated)	0.1	-2.0	91.1*	15.7
CCCN1C(=O)/C(=C/c2ccncc2)SC1=S	0.5	54.3*	8.0	-47.9
SMILES	RAM network inh	Yeast lifespan up	Measles CPE	BB579 growth dn
Cc1ccc(-c2[nH]nc(N)c2N=Nc2ccccc2C)cc1	2.4	-38.0	5.2	51.6*
CCOCCCNC(=O)c1cc(Sc2ccc(C)cc2)nc2ccccc12	10.9*	1.5	4.2	-25.4
COc1cccc(NC(=S)N2CCN(Cc3ccccc3)CC2)c1	0.9	6.3	7.6	-45.1
O=[N+]([O-])c1cccc2ccc(/C=C/c3ccc(C(F)(F)F)cc3)nc12	10.3*	-4.8	20.1	-28.7
Cn1ncc(Br)c1C(=O)OCC(=O)Nc1nc(-c2ccccc2)cs1	3.5	·	35.2*	5.1
CC(=O)Nc1cccc(NC(C)=C(C#N)C#N)c1	1.8	-4.0	8.5	-0.1
COc1cc(Nc2ccc(C(=O)O)cc2[N+](=O)[O-])cc(OC)c1	10.3*	7.3	7.3	-72.5
Cc1ccc(C(=O)N2CCN(c3ccccc3Cl)CC2)cc1[N+](=O)[O-]	0.9	·	·	·
CCOC(=O)N1CCN(C(=O)CN(c2ccccc2)S(C)(=O)=O)CC1	-0.5	·	·	·
CC1CCCN(C(=O)N2c3ccccc3Sc3ccccc32)C1 (configuration not stated)	10.2*	-5.6	21.6	-25.3
COc1ccc(N=c2oc3c(OC)cccc3cc2C(=O)NCc2ccco2)cc1OC	9.9*	-6.6	19.6	-27.9
Cc1c(C(=O)O)oc2c1/C(=N\O)CC(C)(C)C2	0.0	6.4	44.0*	-32.7
NC(=O)CC(NC(=O)OCc1ccccc1)C(=O)O (configuration not stated)	-0.1	-4.3	23.5	0.5
CCn1c(COc2ccc(OC)cc2)nnc1SCc1nc2ccccc2c(=O)[nH]1	1.2	·	·	·
CCOC(=O)/C(=C\c1ccc(Cl)cc1)c1nc2sc(C)c(C)c2c(=O)[nH]1	3.2	32.1*	24.7	-14.5
O=C(CC(c1ccccc1)c1ccco1)Nc1nccs1 (configuration not stated)	6.0	-1.5	25.2*	-29.1
CC(Oc1cc(F)ccc1[N+](=O)[O-])C(=O)N(C)CC(=O)Nc1ccccc1C(F)(F)F (configuration not stated)	1.5	·	·	·
CCOC(=O)c1c(NC(=O)COC)sc(C)c1C	1.0	·	6.1	-27.7
CC(=O)C1C(=O)CC(C)(O)C(C(C)=O)C1c1ccccc1 (configuration not stated)	1.0	·	·	·
O=C(OCc1nc2ccccc2s1)C1CCN(S(=O)(=O)c2cccs2)CC1	9.9*	-0.3	3.5	-31.2
O=C(NNC1CC(=O)N(c2ccccc2)C1=O)c1ccc(COc2ccccc2Cl)o1 (configuration not stated)	0.7	2.1	3.2	-36.2
CCCCCCS(=O)Cc1ccccc1 (configuration not stated)	0.0	-5.9	34.9*	-33.5
COc1ccc(-c2csc(NC(=O)C3COc4ccccc4O3)n2)cc1OC (configuration not stated)	10.2*	·	·	·
CCCC(=Nc1ccccc1OC)C1=C(O)CC(c2ccccc2)CC1=O (configuration not stated)	0.3	58.7*	1.7	-20.0
COC(=O)c1sccc1NC(=O)c1cc(OC)cc(OC)c1	4.3	·	5.5	-11.9
SMILES	RAM network inh	Yeast lifespan up	Measles CPE	BB579 growth dn
C=CCOc1ccc(C2C(C(=O)c3ccco3)=C(O)C(=O)N2c2nnc(C)s2)cc1 (configuration not stated)	5.4	·	·	·
CCOP(=O)(OCC)C(NC(=O)/C=C/c1ccc(OC)cc1)c1ccccc1 (configuration not stated)	0.8	·	·	·
O=C(Cn1c(=O)oc2cc(S(=O)(=O)N3CCCCCC3)ccc21)NC1CCCCC1	8.8*	-10.4	5.2	-23.7
Cc1cc(C)cc(CC2CC(=O)N(c3ccc(Cl)cn3)C2=O)c1 (configuration not stated)	0.0	42.8*	12.0	-24.7
OCCOCCNc1ncnc2nc[nH]c12	-0.1	-3.5	16.9	-4.1
N#Cc1c(NC(=O)CSc2ccccn2)oc(-c2ccccc2)c1-c1ccccc1	4.8	9.9	32.8*	-31.5
